ChEMBL document CHEMBL1121579, “Synthesis and adrenergic blocking effects of 2-(alkylamino)-3,4-dihydroquinazolines” (1980)

What was measured:
Rattus norvegicus [1] = experiment: Antagonist effect to pressor response of 0.3 ug/kg of norepinephrine intravenously in rats at the dose 32 uM/kg.; type: functional
Summary of the method: (§1)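 Male Sprague-Dawley rats, 300–350 g, anesthetized with pentobarbital sodium 40 mg/kg ip, trachea cannulated for ventilation. Drugs dissolved in 0.9% saline and injected into a cannulated external jugular vein. Poorly soluble material was given in polyethylene glycol/ethanol/water 20:10:70. n = 3 per determination.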

Rattus norvegicus [2] = experiment: Decrease in mean arterial blood pressure in response to intravenous administration at 16 uM/kg of the compound.; type: functional, Artery; summary of the method: as §1
Rattus norvegicus [3] = experiment: Decrease in mean arterial blood pressure in response to intravenous administration at 2 uM/kg of the compound; type: functional, Artery; summary of the method: as §1
Rattus norvegicus [4] = experiment: Decrease in mean arterial blood pressure in response to intravenous administration at 32 uM/kg of the compound.; type: functional, Artery; summary of the method: as §1
Rattus norvegicus [5] = experiment: Decrease in mean arterial blood pressure in response to intravenous administration at 4 uM/kg of the compound; type: functional, Artery; summary of the method: as §1
Rattus norvegicus [6] = experiment: Decrease in mean arterial blood pressure in response to intravenous administration at 64 uM/kg of the compound.; type: functional, Artery; summary of the method: as §1
Rattus norvegicus [7] = experiment: Decrease in mean arterial blood pressure in response to intravenous administration at 8 uM/kg of the compound; type: functional, Artery; summary of the method: as §1
Rattus norvegicus [8] = experiment: Antagonist effect to pressor response of 0.3 ug/kg of norepinephrine intravenously in rats at the dose 32 uM/kg; type: functional; summary of the method: as §1
Rattus norvegicus [9] = experiment: Decrease in mean arterial blood pressure in response to intravenous administration at 64 uM/kg of the compound; type: functional, Artery; summary of the method: as §1
Rattus norvegicus [10] = experiment: decrease in mean arterial blood pressure in response to intravenous administration at 16 uM/kg of the compound; type: functional; summary of the method: as §1
Rattus norvegicus [11] = experiment: Decrease in mean arterial blood pressure in response to intravenous administration at 32 uM/kg of the compound; type: functional, Artery; summary of the method: as §1
Rattus norvegicus [12] = experiment: Decrease in mean arterial blood pressure in response to intravenous administration at 16 uM/kg of the compound; type: functional, Artery; summary of the method: as §1

Compound | Block (Rattus norvegicus [1]) | Decrease in blood pressure (Rattus norvegicus [2]) | Decrease in blood pressure (Rattus norvegicus [3]) | Decrease in blood pressure (Rattus norvegicus [4]) | Decrease in blood pressure (Rattus norvegicus [5]) | Decrease in blood pressure (Rattus norvegicus [6]) | Decrease in blood pressure (Rattus norvegicus [7]) | Block (Rattus norvegicus [8]) | Decrease in blood pressure (Rattus norvegicus [9]) | Decrease in blood pressure (Rattus norvegicus [10]) | Decrease in blood pressure (Rattus norvegicus [11]) | Decrease in blood pressure (Rattus norvegicus [12])
CNC1=Nc2ccccc2CN1 | 37.8% | 19.7% | 4.67% | 25% | 7.7% | 33.3% | 12.7% |  |  |  |  | 
NC1=Nc2ccccc2CN1 |  |  | 6.76% |  | 12% |  | 13.3% | 49.3% | 23.3% | 15% | 17.7% | 
CN(C)C1=Nc2ccccc2CN1 |  |  | 0% |  | 0% | 24.7% | 5.67% | 10% |  |  | 12.3% | 7.3%
CCCN(CCC)C1=NCc2ccccc2N1 |  | 30.9% | 3.2% | 40% | 7.6% |  | 11.5% |  |  |  |  | 
Cc1ccc(N(CC2=NCCN2)c2cccc(O)c2)cc1 [PHENTOLAMINE] |  |  |  |  |  |  |  | 66.2% |  |  |  | 
